For 167 variants, yeast fitness results are on record in the RNAGym collection of RNA variant scans (doi:10.1126/science.aae0568).

This sample holds only a part of the variants without activity.

To fix the notation:
B1: tRNA (parent)
chain: GUUCCGUUGGCGUAAUGGUAACGCGUCUCCCUCCUAAGGAGAAGACUGCGGGUUCGAGUCCCGUACGGAACG

In this data set the parent is B1. Kind of data set: yeast fitness relative to wild type (ratio to wild type); higher = fitter; tRNA-Arg(CCU), competitive growth, 37 C, YPD. In short, it runs like this: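 A pool of Saccharomyces cerevisiae strains, each with a tRNA-Arg(CCU) gene variant at the native genomic locus, was competed in YPD at 37°C for 24 hours across six parallel replicates. The variants had been chemically synthesised at a 3% per-site mutation rate over 69 sites, and gene amplicons before and after competition were read by 100-nucleotide paired-end sequencing. Darwinian fitness relative to wild type rested on changes in genotype frequencies. Genotypes required ≥ 100 starting reads, and estimates < 0.5 were set to 0.5.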
With G18A A20U A36U A65U, the yeast fitness was no more than 0.5.
The figure for G18A C30G A36C G44C is no more than 0.5; for G17C A40U C66G it is no more than 0.5; for G17C G18A C27U C46U G58A it is no more than 0.5.
Take G17C C30G: the yeast fitness was 0.581.
The figure for G17C C24A U47A G67C is 0.569; for G17C A43U G56A A70U it is no more than 0.5.
G17C C24G U28A C30U A65U A69C: the yeast fitness worked out at 0.571.
Next, G17C C31U A42C C49A: 0.534; G17C A43U C62U: 0.632.
The figure for G17C G23C C31G G50C C60A G63A is no more than 0.5; for G17C C24G C30U G50C it is no more than 0.5.
The figure for G17C A42G C55U is no more than 0.5; for G18A C30A G58A G68U it is no more than 0.5.
G17U G25A G50A G63C: the yeast fitness is no more than 0.5.
As for G17C A21C C34G A37U U47C G68C, the yeast fitness was no more than 0.5.
With G17C C31U A37U G41A G48A, the yeast fitness is no more than 0.5.
The figure for G17C A21C U26A is no more than 0.5.
The figure for G18A C22G is 0.856; for G18A C22A it is 0.805.
The figure for G18A C24A C31A G68U is no more than 0.5; for G17C C22A C31G C55G it is no more than 0.5; for G18A C33U it is no more than 0.5.
For the variant G18A C33G, the yeast fitness is no more than 0.5.
Next, G18A C22G C24G G50A A69C: no more than 0.5; G17A U54C A70G: no more than 0.5; G17U A40C: 0.823.
The figure for G17C C22G A36C G39A A42G G63C is 0.842; for G18A C24U G68C it is 0.538.
For G17C G23C A43U C49A C66U, the yeast fitness was 0.634.
The figure for G18A C30G A37U C55G is no more than 0.5.
Next, G17C A42G: 0.528; G17C A42U: 0.703; G18A A57G A69U: no more than 0.5.
Next, G17C C31G A42C C66U: no more than 0.5; G17C C55U G67A G68C: no more than 0.5; G18A A20U C22U U28A C33U G44C C60A: no more than 0.5.
With G17A U54A G56C G68A, the yeast fitness was no more than 0.5.
Next, G18A C29U C31A A65G: no more than 0.5; G18A C29U G52C: no more than 0.5; G18A C27U U28C C31A C55G: no more than 0.5.
For the variant G17C C24G C46G U59C, the yeast fitness was no more than 0.5.
The figure for G17C G48A A65C is 0.654; for G18A it is 0.76.
Next, G17C C29U A37C G67A: 0.575; G17C G52A G56A A65U A70G: no more than 0.5; G18A A21U U32A: 0.593.
On to G17C U19A A36C A37U A65C, for which the yeast fitness came out at 0.592.
Turning to G17U C55U A70G, the yeast fitness is no more than 0.5.
Next, G18A A20G A69C: no more than 0.5; G17C U26G G39C A40U C61U: no more than 0.5.
As to G18A A65U, the yeast fitness turned out to be 0.729.
Consider G17C C30G C60G, for which the yeast fitness amounted to 0.904.
The figure for G18A C29G A37G G44C is 0.598; for G18A C27G C49G C62G C66U A69C it is no more than 0.5.
Next, G17C G39C A45G U54A: no more than 0.5; G18A A21U G48A: 0.571; G17C C34U C61U G67A: no more than 0.5.
Turning to G17A U53G, the yeast fitness is 0.595.
The figure for G17C G56C G68A is no more than 0.5; for G18A C30U A57C it is no more than 0.5.
Take G17C C34U G68A: the yeast fitness came to 0.536.
Next, G17C C30G U32C C60G G63A A65U C66U: 0.544; G17C A37C A40C C61U: no more than 0.5.
Next, G17C A21U A57U: 0.564; G17C U64C: 0.845; G17C U64A: 0.662.
Next, G18A C29G C49G G63C: no more than 0.5; G17C A42U C62U: 0.645.
With G17C G39A, the yeast fitness stood at 0.665.
For G17C C22U U32C C46U, the yeast fitness was no more than 0.5.
The figure for G17C C24A U32C U47A G67C is no more than 0.5; for G17C C31G it is 0.634.
The figure for G18A C29U A37G is no more than 0.5; for G17C C55U A69U A70U it is no more than 0.5.
Next, G18A A20U C27G: 0.526; G17C C22A U28C C66G G67C: no more than 0.5.
Regarding G17U C27G C30U C60A, the yeast fitness is no more than 0.5.
Next, G17C C29G G39A A70U: no more than 0.5.
The figure for G17C A42U A70G is 0.653; for G17C A21G C27U C33G A42U G48A A57G it is no more than 0.5.
The figure for G17C U32G C34A A40U A43C is no more than 0.5; for G17C A21U C33G G38A G52A it is no more than 0.5.
On to G18A A57U A70C, for which the yeast fitness was 0.536.
As for G17C G18C G51A, the yeast fitness is no more than 0.5.
Next, G17C G25C C61U: no more than 0.5.
The figure for G18A C22A A37C G48A is no more than 0.5.
The figure for G17C C29G U32G G38A U53C is no more than 0.5; for G17C C30U A36G G67U A70G it is no more than 0.5; for G18A C24U G58A it is no more than 0.5.
For G17C C24G U28A C30U G38U A65U A69C, the yeast fitness is no more than 0.5.
Take G17C C24G C46G: the yeast fitness was 0.519.
The figure for G17C G23C C33G G50A G68A is no more than 0.5; for G18A C30U G41C G50A G67C it is 0.666; for G17C U19C C27U A65C it is 0.641.
Next, G17C C49U: 0.768.
Next, G17C C49A: 0.571; G17C C27U A36G: 0.714.
Regarding G17C C31U A42C U53G, the yeast fitness is no more than 0.5.
The figure for G17C C22G U26A A43G C61U A65U is no more than 0.5; for G17C A57U it is 0.52; for G17C U28G U54A it is no more than 0.5.
Next, G17C C34G A37C C62A: 0.561; G17C G18C C22A C60A: 0.529; G17C C29U A70U: no more than 0.5.
The figure for G17A U54C is 0.67; for G18A A20U C29G A37U C55A C66U it is no more than 0.5.
For the variant G17C C22U C29G G51C, the yeast fitness was no more than 0.5.
Next, G17C A37C A45U: 0.659; G18A C33U A42G C60G C62G: no more than 0.5; G17C A45C G48A U59A A70C: no more than 0.5.
The figure for G17C C34A G50A U53G C60U is no more than 0.5; for G18A A37U it is 0.6; for G18A A37C it is 0.727.
With G18A A20U C29G A37U G48A, the yeast fitness was no more than 0.5.
Next, G17A U47G G67A A69C: 0.559; G17C C24G C34U C66U: 0.548.
The figure for G18A A20C C34U A36U G39C A70U is no more than 0.5; for G17U A21G C46U it is 0.588; for G18A A45U C55A it is no more than 0.5.
In the case of G18A C24G C30U, the yeast fitness is no more than 0.5.
Next, G17A U59A C66U: no more than 0.5.
Consider G17C C22G A65G, for which the yeast fitness came out at 0.6.
The figure for G17C C55U G63C G67C is no more than 0.5; for G17C A40G A42U C62U it is no more than 0.5.
On to G17C C22U U32C A40U A65G, for which the yeast fitness was no more than 0.5.
Next, G17C A36U G44C: no more than 0.5; G18A C24G C27U C62U A70C: no more than 0.5.
Next, G17C C24G G38C: no more than 0.5.
The figure for G18A A42G G48C is no more than 0.5.
For the variant G18A A37G G52C C61A, the yeast fitness was no more than 0.5.
As for G17C U47A, the yeast fitness was found to be 0.695.
The figure for G17C C49U C61G C66U is no more than 0.5.
Next, G17C U28A: 0.554; G17C G25A C49A: no more than 0.5; G18A C31A G56C: no more than 0.5.
The figure for G18A A20U U59G is no more than 0.5.
On to G17C C34U A57G A70U, for which the yeast fitness turned out to be 0.558.
The figure for G17C A20U A42U is 0.604; for G17U A21C G25C it is 0.541; for G17C C27U U64C it is no more than 0.5.
Next, G17C C22G A42G C46A: no more than 0.5; G17C G18C C22A U28C C60A C66U: 0.677; G17C A21G C33A C49U: no more than 0.5.
The figure for G17C C33G is 0.534.
Regarding G17C C33A, the yeast fitness is no more than 0.5.
The figure for G17C A36U G48C U54C C60A U64G is no more than 0.5; for G18A C24G C49A it is no more than 0.5; for G18A C30U it is 0.709.
The figure for G17C G41C is 0.664; for G18A A21G C66U it is no more than 0.5.
The figure for G17C G18C C22A C61U is no more than 0.5; for G17C C29A it is 0.544.
For the variant G18A C29U A45G A70G, the yeast fitness was no more than 0.5.
The figure for G17C A43C is 0.734; for G17C G18C C22A it is no more than 0.5.
Next, G17A U47A: 0.823.
Next, G17A U47C: 0.774; G17C G48U: no more than 0.5.
As to G18A A69U, the yeast fitness is 0.896.
Turning to G17C C55U A69U, the yeast fitness was no more than 0.5.
Next, G17C C29U U53A C66A: no more than 0.5.
Next, G18A C30U C55G G68A: no more than 0.5; G17A U35G G48C G67C: 0.558.
Next, G17C A20C G39A: 0.528; G18A A20U A69U: 0.686; G18A A36C U64A: 0.575.
